# Shown are actives, neighbours in structure and some others; about 1.9% of the full set was active somewhere.
# TLR9-MyD88 block: inhibitors of TLR9-MyD88 association in cells, primary screen, cell-based, CHO, BLA complementation, fluorescence; inhibition, % at 4.98 µM; Toll-like receptor 9 (Homo sapiens) + Myeloid differentiation primary response protein …; CCF4 FRET ratio; 0.21% of 340,000 active;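 active = inhibition above the mean over all tested compounds plus 3 SD, cut at about 21% in these data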;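 note: 0% = DMSO only wells and 100% = clavulanate BLA inhibitor control wells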
# NOD2 RIPK2 PPI: NOD2-RIPK2 binding disruptors in cells, primary screen, fluorescence, CHO cells, BLA complementation. 0.38% of 360,000 active. CCF4 ratio. inhibition, % at 4.98 µM; in the data active = inhibition above about 21%;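 note: 0% = vehicle only and 100% = reference blocker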
# MC4R barr agon: MC4R agonists recruiting beta-arrestin, primary screen, cell-based, luminescence, agonist arm of biased-ligand search. AID 540308, 2011. 0.98% of 360,000 active. activation, % at 8.9 µM. U2OS MC4R beta-arrestin complementation; percent of melanotan II response, DMSO zero;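 active = activation above a per-plate cutoff, the mean activation of sample wells on that plate plus 3 SD, cut at about 8% in these data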
# NTR1 ag: agonists of human NTR1, primary screen, imaging, U2OS cells, beta-arrestin-GFP, high content. NTR1-U2OS beta-arrestin-GFP spot imaging, agonist mode. Neurotensin receptor type 1 (Homo sapiens), P30989. activation, % at 20 µM. AID 493036, 2011. 0.17% of 330,000 active;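 active = activation at or above 40% of the spot to cytoplasm intensity ratio, with at least 20 cells analyzed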;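 note: 0% = DMSO without peptide and 100% = 100 nM NTR1 peptide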
# Target sequence (P30989 whole entry, looked up): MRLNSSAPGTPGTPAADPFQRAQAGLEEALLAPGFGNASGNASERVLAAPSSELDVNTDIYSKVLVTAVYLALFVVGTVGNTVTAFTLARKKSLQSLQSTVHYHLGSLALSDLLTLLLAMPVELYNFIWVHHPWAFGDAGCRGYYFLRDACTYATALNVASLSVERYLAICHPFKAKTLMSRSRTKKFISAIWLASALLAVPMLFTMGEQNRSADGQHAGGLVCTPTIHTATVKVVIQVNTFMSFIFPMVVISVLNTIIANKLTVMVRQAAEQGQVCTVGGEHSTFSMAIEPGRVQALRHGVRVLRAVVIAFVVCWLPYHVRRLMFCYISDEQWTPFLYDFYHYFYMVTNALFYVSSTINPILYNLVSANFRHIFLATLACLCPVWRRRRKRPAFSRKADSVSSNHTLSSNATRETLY
# TLR4-MyD88 BLA: inhibitors of TLR4-MyD88 association in cells, primary screen, cell-based, HeLa CL3-4, BLA complementation, FRET ratio; Toll-like receptor 4 (Homo sapiens) + Myeloid differentiation primary response protein …; HeLa CL3-4 TLR4/MyD88 BLA complementation; inhibition, % at 8.4 µM; 0.18% of 200,000 active; in the data active = inhibition above about 25%;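 note: 0% = vehicle and 100% = reference inhibitor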
# MC4R antagonist: MC4R antagonists of cAMP signaling, primary screen, cell-based, TR-FRET, antagonist arm of biased-ligand search; 0.48% of 360,000 active; MC4R-expressing cells, MTII-stimulated cAMP, LANCE TR-FRET; inhibition, % at 6.5 µM; Melanocortin receptor 4 (Homo sapiens), P32245;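 active = inhibition above its plate's cutoff, the mean of tested wells on that plate plus 3 SD, cut at about 29% in these data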;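 note: 0% = Melanotan II alone and 100% = Melanotan II plus saturating MCL0020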
#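 System – human MC4R-expressing U2OS cells · Also added – Melanotan II · Dosing – one concentration, 6.5 µM nominal · Timing – 30-min compound, 1-h challenge, 1-h detection, room temperature · Measured by – Eu-cAMP/anti-cAMP TR-FRET, emission 671 nm · Replicates – singlicate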
# U2OS cAMP counter: nonselective cAMP signaling inhibitors, parental cells, counter-screen for MC4R biased antagonist project, cell-based, TR-FRET, U2OS, forskolin, triplicate. inhibition, % at 6.5 µM. AID 602193, 2012. shares compounds with MC4R antagonist. LANCE TR-FRET. 26% of 1,600 active;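 active = mean inhibition over triplicates above the low-control well mean plus 3 SD, set per campaign, cut at about 13% in these data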;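 note: signal is single emission at 671 nm which falls as cellular cAMP rises; 0% = forskolin-stimulated wells and 100% = buffer without forskolin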
# MC4R cAMP antag: MC4R cAMP antagonists, retest, confirmation, cell-based, TR-FRET; shares compounds with MC4R antagonist; MC4R-expressing cells, MTII-stimulated cAMP; inhibition, % at 6.5 µM; 27% of 1,600 active; in the data active = inhibition above about 29%;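 note: 0% = agonist stimulated wells alone and 100% = agonist stimulated wells plus saturating reference antagonist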
# * = called active by the depositor; · = no result shown.
SMILES,TLR9-MyD88 block,NOD2 RIPK2 PPI,MC4R barr agon,NTR1 ag,TLR4-MyD88 BLA,MC4R antagonist,U2OS cAMP counter,MC4R cAMP antag
Cc1ccc(CNC(=O)CN2C(=O)c3ccccc3S2(=O)=O)cc1,2,-7,0,0,·,11,·,·
Cc1ccc(NC(=O)N2CCCC(C(=O)O)C2)cc1 (stereo not drawn),-11,-25,1,0,·,10,·,·
N#Cc1cccc(-c2csc(C(O)c3ccc(F)cc3)n2)c1 (stereo not drawn),·,4,-1,·,·,3,·,·
CC/C(C)=N\NC(=O)CNC(=O)c1ccc(Cl)cc1Cl,1,-11,0,0,-10,31*,2,2
O=C(NCc1ccncc1)c1cc(C(=O)C2CCCCC2)c[nH]1,-5,-16,-1,2,-12,30*,4,-7
COc1cc(/C=N/Nc2nc(Nc3ccccc3)nc(-n3nc(C)cc3C)n2)cc(OC)c1OC,-17,-11,-3,8,10,21,·,·
CCOc1ccc(S(=O)(=O)n2ccnc2C)cc1,·,·,·,0,·,·,·,·
COCCNc1nc2c(c(=O)n(Cc3cccc(Cl)c3)c(=O)n2C)n1C,-7,-1,-2,-1,·,29*,1,0
O=C(C(O)c1ccccc1)N1CCN(S(=O)(=O)c2ccc(C(F)(F)F)cc2)CC1 (stereo not drawn),·,10,·,·,·,·,·,·
CCOC(=O)c1sc(N2N=C(C)/C(=C\c3ccc(OCC(=O)OC)cc3)C2=O)nc1C,-4,-4,-2,10,5,31*,5,14
Cc1cc(NC(=O)c2cc(-c3ccc(OC(C)C)cc3)nc3ccccc23)no1,3,-5,0,0,·,14,·,·
COc1ccc(C(=O)CC(C(=O)O)c2ccc3c(c2)OCO3)cc1OC (stereo not drawn),3,-14,0,·,·,11,·,·
O=C(O)c1cccc(Cn2c(Cl)c(/C=N/NC(=O)c3ccc(O)cc3)sc2=O)c1,7,-3,-1,-1,·,-7,·,·
COc1ccc(OC)c(C2C(C(=O)Nc3nc4ccccc4s3)=C(C)NC3=C2C(=O)CCC3)c1 (stereo not drawn),-19,-8,-3,0,-18,33*,7,43*
COc1cccc2[nH]c3c(Cl)ncnc3c12,-1,1,-1,0,13,29*,8,27
O=C(CN1C(=O)/C(=C\c2cccs2)SC1=S)Nc1cccc(C(=O)O)c1,-9,-23,0,0,·,3,·,·
Nc1nonc1C(=O)NCCN=Cc1ccccc1O,4,3,1,0,8,11,·,·
COc1ccc(-c2noc(-c3cc4ccccc4oc3=O)n2)cc1,·,·,·,-1,1,·,·,·
C#CCOCCOCCOCCNc1nc(N2CCN(C(=O)CCCCCCCCCCNC(=O)[C@H]([C@@H](C)CC)n3cc(CCCCN=C(N)N)nn3)CC2)nc(N2CCN(C(=O)CCCCCCCCCCNC(=O)[C@@H]([C@H](C)O)n3cc(C)nn3)CC2)n1,-3,41*,-1,9,·,38*,19*,55*
NS(=O)(=O)c1ccc(CNC(=O)c2cc(-c3ccccn3)nc3ccc(Cl)cc23)cc1,-4,-10,-2,0,-10,30*,12,13
CCN(CC)C(=O)NC1CCCCCCC1,-5,1,0,0,0,12,·,·
COC(=O)c1ccc2nc(-c3ccco3)c(Cc3cccc(F)c3)n2c1,·,7,·,·,·,·,·,·
COc1ccc(C(=O)NC(=S)Nc2ccc(Cl)c(C(=O)O)c2)cc1,-3,-10,0,-1,-1,30*,-5,-18
COC(=O)CSc1nnc(-c2ccc(S(=O)(=O)N3CCCC3)cc2)o1,2,-6,0,22,·,34*,14*,24
Nc1c(C(=O)Nc2ccc3c(c2)OCCO3)nnn1CCc1ccccc1,-9,-12,0,6,5,-13,·,·
SMILES,TLR9-MyD88 block,NOD2 RIPK2 PPI,MC4R barr agon,NTR1 ag,TLR4-MyD88 BLA,MC4R antagonist,U2OS cAMP counter,MC4R cAMP antag
CC1(C)C[C@H](O)[C@]2(CO)CC[C@]3(C)C(=CCC4[C@@]5(C)CC[C@H](O)C(C)(C)C5CC[C@]43C)[C@@H]2C1 (stereo partly drawn),6,2,-1,3,·,2,·,·
Nc1nn2cc(-c3ccccc3)nc2c2ccccc12,8,4,0,10,-1,5,·,·
CC(=O)c1cccc(NC(=O)COC(=O)c2ccccc2C)c1,-6,-1,2,0,·,38*,1,2
O=S(=O)(c1ccc2c(c1)OCCO2)N1C[C@@H]2C[C@H]1CN2S(=O)(=O)c1c(F)cccc1F,-6,2,0,-2,·,6,·,·
CC1Cc2ccccc2N1S(=O)(=O)c1cnc(Cl)c(Br)c1 (stereo not drawn),5,0,-2,10,·,30*,22*,38*
Cc1ccc(S(=O)(=O)N2CCCCC2)cc1NC(=O)COC(=O)CNC(=O)c1cc(Cl)cc([N+](=O)[O-])c1,1,-3,-2,5,-11,31*,5,3
CCN(CC)C(=O)[C@H]1CC(CC(=O)NCCCn2ccnc2)C(=O)N2CCc3c([nH]c4ccc(OC)cc34)[C@]12C (stereo partly drawn),2,-4,-1,1,·,1,·,·
Cc1cccc2cc(C#N)c(SCC(=O)NCc3cccs3)nc12,-2,-9,3,-1,0,39*,41*,80*
CCCN(CC(=O)Nc1ccccc1C)C(=O)CCN1C(=O)c2cccc([N+](=O)[O-])c2C1=O,-1,1,-3,4,·,30*,21*,33*
COc1ccc(-c2cnc3c(NC=O)cc(-c4ccccc4OC)cn23)cc1OC,·,10,5,·,·,-60,·,·
COc1ccccc1-c1cc(SC)c(C#N)c(=O)o1,-2,1,-2,2,6,50*,23*,38*
Cc1nn(C)cc1/C=C/C(=O)c1ccccc1,-13,0,-1,0,16,7,·,·
N#CCC(=O)Nc1ccc(C(=O)OCC(=O)Nc2ccccc2Sc2ccccc2)cc1,·,16,1,4,-9,31*,-3,9
